Columns and labels:
[1] = target: C-C chemokine receptor type 5 (Homo sapiens) (UniProt P51681); assay: Inhibition of CCR5 in human TZM-bl cells infected with HIV1 Bal R5 assessed as antiviral activity by measuring reduction in viral infection at 50 uM pre-incubated with cells followed by viral infection measured after 3 days by luciferase reporter gene assay; type: functional, cell-based
Outline: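 TZM-bl cells were plated, and medium was replaced after 12 h with compound at 50μM in duplicate wells. HIV-1 Bal (R5) at 200TCID50 was added with DEAE at 10μg/mL final. Plates were incubated 3 days at 37°C, 5% CO2. Luciferase substrate in lysis buffer reacted 2 min at room temperature, protected from light. Inhibition % was taken as the decrease in signal relative to virus control, as the mean of two wells.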

[2] = Cytotoxicity against human TZM-bl cells assessed as reduction in cell viability after 2 days by CCK-8 assay; type: cell-based
Outline: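 TZM-bl cells seeded at 1×10^5 cells/mL and exposed to compound at 1000, 200, 40, 8 and 1.6µM, dissolved in DMSO cell freezing medium. Cells kept at 37°C, 5% CO2, in triplicate wells, with a medium-only control. After 2 days, CCK-8 was added for 3–4 h and A450 was read. Survival % = A450 treated/control ×100. CC50 is the concentration giving 50% cytotoxicity.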

[3] = target: Human immunodeficiency virus type 1 integrase (Human immunodeficiency virus 1, UniProt Q7ZJM1); assay: Binding affinity to HIV1 integrase by surface plasma resonance method
Outline: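 IN protein amine-coupled to a CM5 sensor chip (~10000RU) on a Biacore T200. Runs at 25°C in PBST running buffer, flow 30μL/min. Compounds were injected at graded concentrations (200μM, 100μM, 50μM, 25μM, 12.5μM, etc.). Sensorgrams were solvent-corrected and reference flow cell subtracted. KD came from a 1:1 kinetic binding fit.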

Chain of C-C chemokine receptor type 5 (Homo sapiens) (P51681 whole entry, looked up): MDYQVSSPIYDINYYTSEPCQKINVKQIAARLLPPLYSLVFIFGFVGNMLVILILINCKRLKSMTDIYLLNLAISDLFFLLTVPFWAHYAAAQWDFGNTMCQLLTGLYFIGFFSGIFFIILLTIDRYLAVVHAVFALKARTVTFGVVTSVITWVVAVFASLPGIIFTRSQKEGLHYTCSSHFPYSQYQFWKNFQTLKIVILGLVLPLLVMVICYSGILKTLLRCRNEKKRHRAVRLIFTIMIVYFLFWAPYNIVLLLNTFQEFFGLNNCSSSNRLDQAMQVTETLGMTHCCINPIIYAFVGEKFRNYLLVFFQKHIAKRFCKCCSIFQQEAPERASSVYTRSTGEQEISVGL
Chain of Human immunodeficiency virus type 1 integrase (Q7ZJM1 whole entry): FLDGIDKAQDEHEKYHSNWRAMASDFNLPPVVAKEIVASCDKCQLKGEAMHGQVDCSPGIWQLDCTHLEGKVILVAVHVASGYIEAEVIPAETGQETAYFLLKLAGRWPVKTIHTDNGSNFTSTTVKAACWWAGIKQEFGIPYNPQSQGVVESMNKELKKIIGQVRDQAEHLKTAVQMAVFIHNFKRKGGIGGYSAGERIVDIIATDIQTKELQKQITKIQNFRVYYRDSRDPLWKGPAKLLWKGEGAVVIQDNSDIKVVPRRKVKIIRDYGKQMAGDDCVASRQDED

| SMILES | inhibition [1] | CC50 at 48 h [2] | Kd [3] |
| --- | --- | --- | --- |
| O=C(Nc1ccc(CC[S+]([O-])/C=C/c2ccc(O)c(O)c2)cc1)C1CCCCC1 (centres undefined) | 52.7% | – | – |
| Cc1ccc(C(=O)Nc2ccc(CCS(=O)(=O)/C=C/c3ccc(O)c(O)c3)cc2)cc1 | < 20% | 168 µM | – |
| O=C(Nc1ccc(CCS(=O)(=O)/C=C/c2ccc(O)c(O)c2)cc1)C12CC3CC(CC(C3)C1)C2 | 21.6% | 786 µM | – |
| O=C(Nc1ccc(CCS(=O)(=O)/C=C/c2ccc(O)c(O)c2)cc1)C1CCCCC1 | 45.9% | 638 µM | 115 µM |
| CC(=O)Oc1ccc(/C=C/S(=O)(=O)CCc2ccc(NC(=O)C3CCCCC3)cc2)cc1OC(C)=O | < 20% | 169 µM | – |
| CC(=O)Oc1ccc(/C=C/S(=O)(=O)CCc2ccc(NC(=O)c3ccccc3)cc2)cc1OC(C)=O | < 20% | 108 µM | 207 µM |
| COc1ccc(C(=O)Nc2ccc(CC[S+]([O-])/C=C/c3ccc(O)c(O)c3)cc2)cc1 (centres undefined) | 34.1% | – | – |
| CC(=O)Oc1ccc(/C=C/S(=O)(=O)CCc2ccc(NC(=O)c3cc(F)cc(F)c3)cc2)cc1OC(C)=O | < 20% | 225 µM | – |
| CC(=O)Oc1ccc(/C=C/S(=O)(=O)CCc2ccc(NC(=O)c3ccc(F)cc3)cc2)cc1OC(C)=O | 26.2% | 162 µM | – |
| O=C(Nc1ccc(CC[S+]([O-])/C=C/c2ccc(O)c(O)c2)cc1)c1cc(F)cc(F)c1 (centres undefined) | 41.8% | – | – |
| O=C(Cc1cccs1)Nc1ccc(CCS(=O)(=O)/C=C/c2ccc(O)c(O)c2)cc1 | < 20% | 569 µM | – |
| CC(=O)Oc1ccc(/C=C/S(=O)(=O)CCc2ccc(NC(=O)Cc3cccs3)cc2)cc1OC(C)=O | 23% | 161 µM | – |
| CC(=O)Oc1ccc(/C=C/S(=O)(=O)CCc2ccc(NC(=O)c3ccc(C)cc3)cc2)cc1OC(C)=O | < 20% | 177 µM | – |
| COc1ccc(C(=O)Nc2ccc(CCS(=O)(=O)/C=C/c3ccc(OC(C)=O)c(OC(C)=O)c3)cc2)cc1 | < 20% | 858 µM | – |
| O=C(Nc1ccc(CC[S+]([O-])/C=C/c2ccc(O)c(O)c2)cc1)c1ccc(F)cc1 (centres undefined) | 64.6% | 127 µM | – |
| O=C(Nc1ccc(CC[S+]([O-])/C=C/c2ccc(O)c(O)c2)cc1)C12CC3CC(CC(C3)C1)C2 (centres undefined) | 64.7% | – | – |
| Cc1nnc(C(C)C)n1[C@@H]1C[C@H]2CC[C@@H](C1)N2CC[C@H](NC(=O)C1CCC(F)(F)CC1)c1ccccc1 [MARAVIROC] | – | > 1000 µM | – |
| O=C(Nc1ccc(CCS(=O)(=O)/C=C/c2ccc(O)c(O)c2)cc1)c1ccccc1 | < 20% | 238 µM | 160 µM |
| O=C(Nc1ccc(CCS(=O)(=O)/C=C/c2ccc(O)c(O)c2)cc1)c1cc(F)cc(F)c1 | 33% | 414 µM | – |
| COc1ccc(C(=O)Nc2ccc(CCS(=O)(=O)/C=C/c3ccc(O)c(O)c3)cc2)cc1 | < 20% | > 1000 µM | – |
| O=C(Nc1ccc(CCS(=O)(=O)/C=C/c2ccc(O)c(O)c2)cc1)c1ccc([N+](=O)[O-])cc1 | 23.4% | 483 µM | – |
| CC(=O)Oc1ccc(/C=C/S(=O)(=O)CCc2ccc(NC(=O)C34CC5CC(CC(C5)C3)C4)cc2)cc1OC(C)=O | 23.7% | 182 µM | – |
| O=C(Nc1ccc(CCS(=O)(=O)/C=C/c2ccc(O)c(O)c2)cc1)c1ccc(F)cc1 | < 20% | > 1000 µM | – |
| O=C(Nc1ccc(CC[S+]([O-])/C=C/c2ccc(O)c(O)c2)cc1)c1ccccc1 (centres undefined) | 68.4% | 157 µM | 142 µM |
| CC(=O)Oc1ccc(/C=C/S(=O)(=O)CCc2ccc(NC(=O)c3ccc([N+](=O)[O-])cc3)cc2)cc1OC(C)=O | 52.2% | 160 µM | – |
